Experimental data as given in ChEMBL document CHEMBL1139624, “Synthesis and evaluation of isatin derivatives as effective SARS coronavirus 3CL protease inhibitors” (Bioorg Med Chem Lett, 2005).

target: T1, Replicase polyprotein 1a (Severe acute respiratory syndrome-related coronavirus, UniProt P0C6U8); assay: In vitro inhibitory concentration SARS coronavirus main protease (SARS CoV 3C-like protease); conditions: not given

`O=C1C(=O)N(Cc2cc3ccccc3s2)c2c(Br)cccc21` showed an IC50 of 0.98 µM.

target: T1, Replicase polyprotein 1a; assay: In vitro inhibitory concentration against SARS coronavirus main protease (SARS CoV 3C-like protease); conditions: not given

First: O=C1C(=O)N(Cc2cc3ccccc3s2)c2ccc(I)cc21
Second: O=C1C(=O)N(Cc2cc3ccccc3s2)c2ccc(F)cc21
The IC50 of the first is 5.1-fold lower: 0.95 µM for the first, 4.82 µM for the second. The first is the more potent here.

Going from `O=C1C(=O)N(Cc2ccc(F)cc2Cl)c2ccc(I)cc21` to `O=C1C(=O)N(C/C=C/c2cc3ccccc3s2)c2ccc(I)cc21`, the IC50 rises from 9.4 µM to 23.5 µM (2.5-fold).

Compared with `Cc1noc(C)c1CN1C(=O)C(=O)c2cc(C#N)ccc21`, `O=C1C(=O)N(Cc2cc3ccccc3s2)c2ccccc21` is 1.8-fold higher in IC50: 7.2 µM for the first, 13.1 µM for the second. The first is the more potent here.

Compared with `O=C1C(=O)N(Cc2cc3ccccc3s2)c2cccc(Cl)c21`, `O=C1C(=O)N(Cc2cc3ccccc3s2)c2c1cccc2[N+](=O)[O-]` is 5.6-fold lower in IC50: 11.2 µM for the first, 2 µM for the second.

`O=C(Nc1ccc(Cl)cc1)c1ccc(CN2C(=O)C(=O)c3cc(I)ccc32)s1` and `O=C1C(=O)N(Cc2ccc(C(=O)N3CCCCC3)s2)c2ccc(I)cc21` are within 1.5-fold of each other in IC50: 12.6 µM for the first, 17.5 µM for the second.

system: not listed separately; assay: In vitro inhibitory concentration against Trypsin (serine protease); conditions: not given
Outline: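 Trypsin counter-screen run with 9 nM enzyme and 200 μM substrate.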

`O=C1C(=O)N(Cc2cc3ccccc3s2)c2ccc(I)cc21` and `O=C1C(=O)N(Cc2cc3ccccc3s2)c2c(Br)cccc21` are within 1.5-fold of each other in IC50: 243 µM for the first, 362 µM for the second.

target: T1, Replicase polyprotein 1a; assay: In vitro inhibitory concentration against SARS coronavirus main protease (SARS CoV 3C-like protease) at 20 uM; conditions: not given
Outline: (§1)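 FRET assay with 50 nM 3CLpro preincubated 10 min at room temperature with inhibitor at 20 μM in pH 7.5 Tris–HCl/NaCl/EDTA/DTT/β-ME buffer. Percent inhibition was taken from the initial velocity.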

`O=C1C(=O)N(CC2COc3ccccc3O2)c2ccc(I)cc21` (stereo not given) showed an IC50 of 13.5 µM.

system: not listed separately; assay: In vitro inhibitory concentration against Papain (cysteine protease); parameters: species or system Carica papaya; conditions: not given

`O=C1C(=O)N(Cc2cc3ccccc3s2)c2ccc(I)cc21` and `O=C1C(=O)N(Cc2cc3ccccc3s2)c2c(Br)cccc21` are within 1.5-fold of each other in IC50: 87.2 µM for the first, 103 µM for the second.

target: Replicase polyprotein 1a (Severe acute respiratory syndrome-related coronavirus) (UniProt P0C6U8); assay: In vitro percent inhibition against SARS coronavirus main protease (SARS CoV 3C-like protease) at 20 uM; conditions: not given; outline: as §1

Compared with `O=C1C(=O)N(Cc2cc3ccccc3s2)c2c(Cl)ccc(Cl)c21`, `Nc1cccc2c1N(Cc1cc3ccccc3s1)C(=O)C2=O` is lower in inhibition: 46% for the first, 31% for the second.

Going from `Cc1noc(C)c1CN1C(=O)C(=O)c2cc(C(N)=O)ccc21` to `CC(C)NC(=O)c1ccc(CN2C(=O)C(=O)c3cc(I)ccc32)s1`, the inhibition rises from 25% to 47%.

Compared with `Cc1cc2c(c([N+](=O)[O-])c1)N(Cc1cc3ccccc3s1)C(=O)C2=O`, `Cc1cc2c(c([N+](=O)[O-])c1)N(CC(=O)c1cc3ccccc3s1)C(=O)C2=O` is higher in inhibition: 39% for the first, 40% for the second.

Compared with `COc1ccc2c(c1)C(=O)C(=O)N2Cc1cc2ccccc2o1`, `O=C1C(=O)N(Cc2cc3ccccc3o2)c2ccc([N+](=O)[O-])cc21` is higher in inhibition: 13% for the first, 24% for the second.

Compared with `O=C(NC1CCCCC1)c1ccc(CN2C(=O)C(=O)c3cc(I)ccc32)s1`, `O=C(Nc1ccc(F)cc1)c1ccc(CN2C(=O)C(=O)c3cc(I)ccc32)s1` is higher in inhibition: 36% for the first, 46% for the second.

First: Nc1ccc2c(c1)C(=O)C(=O)N2CC(=O)c1cc2ccccc2s1
Second: COc1ccc2c(c1)C(=O)C(=O)N2Cc1cc2ccccc2s1
The inhibition of the first is higher: 40% for the first, 27% for the second.

Work on `O=C(Nc1ccc(F)cc1F)c1ccc(CN2C(=O)C(=O)c3cc(I)ccc32)s1` yielded an inhibition of 32%.

target: Replicase polyprotein 1a (Severe acute respiratory syndrome-related coronavirus) (UniProt P0C6U8); assay: In vitro percent inhibition against SARS coronavirus main protease (SARS CoV 3C-like protease); conditions: concentration not given here; outline: as §1

For `O=C1C(=O)N(Cc2cc3ccccc3o2)c2ccc(I)cc21`, the inhibition was 13%.
